Laboratory results as given in ChEMBL document CHEMBL1146220, “Rational optimization of the binding affinity of CD4 targeting peptidomimetics with potential anti HIV activity” (J Med Chem, 2007).
Numbered stars: 1 amine (or outer) side, 2 acyl side, 3 side chain; on linkers, the order of the positions; unused ones are H or OH. Square brackets hold non-standard residues; d marks the D form. Peptide text beside a SMILES is read from it. * marks the point of attachment. Acetyl(2-naphthyloxy) = O=C(COc1ccc2ccccc2c1)*; Alaninol(O-CO) = C[C@@H](COC(=O)[*:2])N[*:1]; NH(1-Adamantyl) = C1C2CC3CC1CC(N*)(C2)C3; X1 = O=C(OC[C@@H]1CCCN1[*:1])[*:2]; X2 = S=C(NC1CC1)OC[C@@H]1CCCN1*; X3 = O=C(COc1cccc2cccnc12)*; NHcHex = C1CCC(N*)CC1; NHcPent = C1CCC(N*)C1; NHtBu = CC(C)(C)N*

Legend:
[1] = target: T-cell surface glycoprotein CD4 (Homo sapiens, UniProt P01730); assay: Binding affinity to CD4 by SPR assay
Method in brief: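 Test ligands passed over the CD4 SPR surface at a series of concentrations, recording the concentration-dependent maximum response units (RU). Surface regenerated between runs with short pulses of 100 mM H3PO4. Only the lower concentrations (generally up to 50 µM) fitting a one-site binding model were used. KD was taken as the concentration at RUmax/2.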

[2] = Half life by pronase digestion assay; type: ADME; conditions: pronase (protease digestion)
Method in brief: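 Pronase digestion was run at 37 °C. Aliquots were taken at 5, 10, 15, 20 and 30 min and quenched with 1 M acetic acid. Hydrolysis products were identified as M+H+/Na+/K+ ions, and t1/2 was derived from the disappearance time course.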

Kd [1] [µM]	half-life [2] [min]	Compound
6000	6	H-NMWQKVGTPL-OH
6		CC(C)[C@H](NC(=O)[C@H](CCCCN)NC(=O)COc1ccc2ccccc2c1)C(=O)NCC(=O)N[C@H](C(=O)N1CCC[C@H]1COC(=O)NC(C)(C)C)[C@@H](C)O ({Acetyl(2-naphthyloxy)}-KVGT[X1]-NHtBu)
35	27.3	CC(C)[C@H](NC(=O)[C@H](CCCCN)NC(=O)COc1ccc2ccccc2c1)C(=O)NCC(=O)N[C@H](C(=O)N1CCC[C@H]1COC(=O)NC1CCCCC1)[C@@H](C)O ({Acetyl(2-naphthyloxy)}-KVGT[X1]-NHcHex)
26	23	CCOC(=O)CNC(=O)OC[C@@H]1CCCN1C(=O)[C@@H](NC(=O)CNC(=O)[C@@H](NC(=O)[C@H](CCCCN)NC(=O)COc1ccc2ccccc2c1)C(C)C)[C@@H](C)O ({Acetyl(2-naphthyloxy)}-KVGT[X1]G-OEt)
13		CC(C)[C@H](NC(=O)[C@H](CCCCN)NC(=O)COc1cccc2cccnc12)C(=O)NCC(=O)N[C@H](C(=O)N[C@@H](C)COC(=O)NC(C)(C)C)[C@@H](C)O (X3-KVGT[Alaninol(O-CO)]-NHtBu)
62		CC(C)[C@H](NC(=O)[C@H](CCCCN)NC(=O)COc1ccc2ccccc2c1)C(=O)NCC(=O)N[C@H](C(=O)N[C@@H](C)COC(=O)NC1CCCC1)[C@@H](C)O ({Acetyl(2-naphthyloxy)}-KVGT[Alaninol(O-CO)]-NHcPent)
80		CC(C)[C@H](NC(=O)[C@H](CCCCN)NC(=O)COc1ccc2ccccc2c1)C(=O)NCC(=O)N[C@H](C(=O)N[C@@H](C)COC(=O)NC12CC3CC(CC(C3)C1)C2)[C@@H](C)O ({Acetyl(2-naphthyloxy)}-KVGT[Alaninol(O-CO)]-{NH(1-Adamantyl)})
16		CC(C)[C@H](NC(=O)[C@H](CCCCN)NC(=O)COc1ccc2ccccc2c1)C(=O)NCC(=O)N[C@H](C(=O)N1CCC[C@H]1COC(=O)NC1CCCC1)[C@@H](C)O ({Acetyl(2-naphthyloxy)}-KVGT[X1]-NHcPent)
26		CC(C)[C@H](NC(=O)[C@H](CCCCN)NC(=O)COc1cccc2cccnc12)C(=O)NCC(=O)N[C@H](C(=O)N1CCC[C@H]1COC(=O)NC(C)(C)C)[C@@H](C)O (X3-KVGT[X1]-NHtBu)
27		CC(C)[C@H](NC(=O)[C@H](CCCCN)NC(=O)COc1ccc2ccccc2c1)C(=O)NCC(=O)N[C@H](C(=O)N1CCC[C@H]1COC(=S)NC1CC1)[C@@H](C)O ({Acetyl(2-naphthyloxy)}-KVGT-X2)
20		CC(C)[C@H](NC(=O)[C@H](CCCCN)NC(=O)COc1ccc2ccccc2c1)C(=O)NCC(=O)N[C@H](C(=O)N[C@@H](C)COC(=O)NC(C)(C)C)C(C)O (single isomer, unassigned)
